Experimental data of several laboratories.
Each line is one published result; the experiments were not run side by side.
Target: Serine/threonine-protein kinase D2 (PRKD2, Homo sapiens, UniProt Q9BZL6)
Residues used in one study (Q9BZL6 1-878): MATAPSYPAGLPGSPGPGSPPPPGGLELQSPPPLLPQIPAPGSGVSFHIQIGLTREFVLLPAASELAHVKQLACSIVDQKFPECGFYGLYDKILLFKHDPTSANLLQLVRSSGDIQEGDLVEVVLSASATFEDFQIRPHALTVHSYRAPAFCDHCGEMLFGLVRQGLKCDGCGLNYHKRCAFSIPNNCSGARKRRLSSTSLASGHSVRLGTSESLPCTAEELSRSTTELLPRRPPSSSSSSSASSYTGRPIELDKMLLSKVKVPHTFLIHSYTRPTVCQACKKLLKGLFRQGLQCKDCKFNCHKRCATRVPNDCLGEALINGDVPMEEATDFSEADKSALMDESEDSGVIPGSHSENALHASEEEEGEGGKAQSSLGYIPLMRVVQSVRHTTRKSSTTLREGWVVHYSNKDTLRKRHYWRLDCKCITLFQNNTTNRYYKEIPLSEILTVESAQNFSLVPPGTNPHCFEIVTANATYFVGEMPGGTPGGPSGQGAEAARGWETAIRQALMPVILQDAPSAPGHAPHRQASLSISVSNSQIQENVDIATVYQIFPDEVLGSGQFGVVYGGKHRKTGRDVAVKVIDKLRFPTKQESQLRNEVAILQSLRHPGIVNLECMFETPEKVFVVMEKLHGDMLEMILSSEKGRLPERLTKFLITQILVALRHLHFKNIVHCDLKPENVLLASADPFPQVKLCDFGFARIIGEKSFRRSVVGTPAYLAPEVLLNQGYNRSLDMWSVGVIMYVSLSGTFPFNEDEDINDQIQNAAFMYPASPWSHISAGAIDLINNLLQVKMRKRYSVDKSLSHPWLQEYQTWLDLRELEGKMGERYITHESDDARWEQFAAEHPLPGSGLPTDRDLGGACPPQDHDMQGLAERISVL

SMILES	observed	action	technique	concentration	endpoint	result
CCCCNc1ncc2c(-c3ccc(F)cc3)nn(C[C@H]3CC[C@H](N)CC3)c2n1	target engagement in cells	inhibitor	chemoproteomics	20 mM	inhibition	28.3%
COc1cc2c(N3CCN(C(=O)Nc4ccc(OC(C)C)cc4)CC3)ncnc2cc1OCCCN1CCCCC1	cell-free assay	–	–	0.5 µM	remaining signal	96.4%
Nc1ncnc2occ(-c3ccc(NC(=O)Nc4cc(C(F)(F)F)ccc4F)cc3)c12	cell-free assay	inhibitor	–	20 µM	remaining signal	43%
Cc1c(NC(=O)c2cc(C(N)=O)nc3cc(F)ccc23)c(C(F)(F)F)nn1Cc1ccc(C(C)(C)C)cc1	cell-free assay	–	competition with immobilised ligand	1 µM	remaining binding	100%
COc1cc2ncnc(Nc3ccc(Oc4ccccc4)cc3C)c2cc1OC	enzyme activity	inhibitor	–	1 µM	inhibition	9%
Cn1c2c(c3ccc(Cl)c(Cl)c31)C(C#N)C1(CCN(C(=O)OC(C)(C)C)CC1)NC2=O (racemic)	thermal stability	–	DSF	10 µM	ΔTm	0 °C
Cn1cnc(Br)c1C1=CN(c2ncnc3[nH]cnc23)CCS1	enzyme activity	inhibitor	radiometric	2 µM	inhibition	95.6%
CC(C)CC(=O)N1CCc2nc(-c3ccc(Br)cc3)nc(N(C)Cc3ccccc3)c2C1	cell-free assay	–	competition with immobilised ligand	0.1 µM	remaining binding	100%
Cn1cncc1C1=CN(c2ncnc3[nH]cnc23)CCS1	enzyme activity	inhibitor	radiometric	50 nM	inhibition	38.2%
Cc1ccc(C(=O)NCc2ccsc2)cc1C#Cc1cn(C(C)C)c2ncnc(N)c12	enzyme activity	inhibitor	–	1 µM	activity vs control	71%
Nc1cnc(N2CCc3cc(S(=O)(=O)Nc4c(F)cc(Cl)cc4F)cc(N4CCCC4=O)c32)nc1	cell-free assay	–	competition with immobilised ligand	1 µM	remaining binding	100%
O=S1(=O)N=C(NCc2ccc(OC(F)(F)F)cc2)Nc2cc(Cl)ccc21	binding	–	competition with immobilised ligand	10 µM	inhibition	> 90%
Cc1cc(C)c(-n2ccn3nc(-c4cccnc4)cc23)cc1NC(=O)c1cc(C#N)cc(S(F)(F)(F)(F)F)c1	cell-free assay	–	competition with immobilised ligand	0.1 µM	remaining binding	100%
CNc1cccc2cc(C(=O)Nc3ccc(C(=O)O)cc3)c(=O)[nH]c12	enzyme activity	inhibitor	–	10 µM	inhibition	2.5%
CNC(=O)Nc1ccc2c(c1)[C@@]1(CC2)OC(=O)N(CC(=O)N(Cc2ccc(F)cc2)[C@@H](C)C(F)(F)F)C1=O	cell-free assay	–	competition with immobilised ligand	1 µM	remaining binding	100%
Cn1c2c(Cl)c(Cl)ccc2c2cc[nH]c(=O)c21	thermal stability	–	DSF	10 µM	ΔTm	0.4 °C
Cc1cc(NC(=O)c2cccc3cc(-c4cccc5[nH]nc(N)c45)ccc23)ccc1F	enzyme activity	inhibitor	–	0.1 µM	activity vs control	91%

SMILES	observed	action	technique	concentration	endpoint	result
Cn1c2c(c3ccc(Cl)c(Cl)c31)C(C#N)C1(CCCC1)NC2=O (stereo not shown)	thermal stability	–	DSF	10 µM	ΔTm	-0.1 °C
CC(C)(C)c1nc2c(s1)c1nc(N)ncc1c1ccc(NS(=O)(=O)c3c(F)cccc3F)c(F)c12	enzyme activity	inhibitor	radiometric	1 µM	remaining activity	79%
COc1cc(-c2cn(C3CCc4ccccc4N(CC(F)(F)F)C3=O)nn2)ccc1-n1ccc(C)n1 (stereo not shown)	cell-free assay	–	competition with immobilised ligand	1 µM	remaining binding	86%
Cn1c2c(c3ccc(Cl)c(Cl)c31)C(C#N)C1(CCOCC1)NC2=O (stereo not shown)	thermal stability	–	DSF	10 µM	ΔTm	-0.1 °C
Cc1ccc(Nc2nccc(N(C)c3ccc4c(C)n(C)nc4c3)n2)cc1S(N)(=O)=O	enzyme activity	inhibitor	–	0.3 µM	inhibition	9%
c1ccc(CNc2nc(N3CCOc4ccccc43)nc3c2CCCC3)cc1	target engagement in cells	inhibitor	chemoproteomics	20 mM	inhibition	-7.2%
O=C1Nc2ccc(Cl)cc2C1=Cc1cc(Cl)c(O)c(Cl)c1	cell-free assay	–	–	0.5 µM	remaining signal	95.5%
Cn1c2c(c3ccc(Cl)c(Cl)c31)C(C#N)C1(CCCCC1)NC2=O (racemic)	thermal stability	–	DSF	10 µM	ΔTm	0.1 °C
CCCS(=O)(=O)Nc1ccc(F)c(C(=O)c2c[nH]c3ncc(-c4ccc(Cl)cc4)cc23)c1F	enzyme activity	inhibitor	–	1 µM	inhibition	< 10%
CN1CC(Oc2cnc(C#N)cc2-c2ccn3nc(NC(=O)C4CC4)cc3c2)C1	enzyme activity	inhibitor	–	1 µM	inhibition	-22%
CNC(=O)c1cc(Oc2ccc(NC(=O)Nc3ccc(Cl)c(C(F)(F)F)c3)cc2)ccn1	enzyme activity	inhibitor	–	0.3 µM	inhibition	5%
CCCCN(CCCC)C(=O)CN1C[C@H](c2cc(OC)c3c(c2)OCO3)[C@@H](C(=O)O)[C@@H]1CC(C)(C)CCC	cell-free assay	–	competition with immobilised ligand	1 µM	remaining binding	100%
CCN(CC)CCNC(=O)c1c(C)[nH]c(/C=C2\C(=O)Nc3ccc(F)cc32)c1C	enzyme activity	inhibitor	–	0.3 µM	inhibition	30%
CC1(C)NC(=O)c2[nH]c3c(Cl)c(Cl)ccc3c2C1C#N (stereo not shown)	thermal stability	–	DSF	10 µM	ΔTm	-0.1 °C
CSc1cccnc1N1CCN(Cc2nc3ccccc3[nH]2)CC1	cell-free assay	–	competition with immobilised ligand	1 µM	remaining binding	100%
CC/C(=N\NC(=O)NCc1cccc(O)c1)c1ccc(O)c(C)c1O	enzyme activity	inhibitor	–	0.1 µM	inhibition	-11.5%
O=C(Nc1cnn(-c2csc(C(=O)NC3COC3)c2)c1)Nc1ccccc1Cl	enzyme activity	inhibitor	–	5 µM	remaining activity	92.8%
